Test results as given in ChEMBL document CHEMBL1140869, “Organocatalyzed highly atom economic one pot synthesis of tetrahydropyridines as antimalarials” (2009).
Values after ≈ are worked out from the molar mass of the structure shown.

Tests used:
Format in all cases: functional
[1] = test system: Plasmodium falciparum; test: Antimalarial schizonticidal activity against Plasmodium falciparum 3D7 infected erythrocytes at 2.5 ug/ml after 30-39 hrs
How it was run: (§1)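 Schizont maturation test (WHO protocol, minor modifications): drug dilutions in complete RPMI 1640 with parasite added. Final culture was 3–4% hematocrit and 1.0–2.0% parasitized erythrocytes (>95% rings), with 0.5% AlbuMax II and 15 µM hypoxanthine. Incubated 30–39 h at 37 °C under 5% CO2. Giemsa-stained thin smears were scored for schizont maturation relative to untreated controls, giving % schizont inhibition at each concentration.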

[2] = test system: Plasmodium falciparum; test: Antimalarial schizonticidal activity against Plasmodium falciparum 3D7 infected erythrocytes at 1.25 ug/ml after 30-39 hrs; how it was run: as §1
[3] = test system: Plasmodium falciparum; test: Antimalarial schizonticidal activity against Plasmodium falciparum 3D7 infected erythrocytes at 5 ug/ml after 30-39 hrs; how it was run: as §1
[4] = test system: Plasmodium falciparum; test: Antimalarial schizonticidal activity against Plasmodium falciparum 3D7 infected erythrocytes at 10 ug/ml after 30-39 hrs; how it was run: as §1
[5] = test system: Plasmodium falciparum; test: Antimalarial schizonticidal activity against Plasmodium falciparum 3D7 infected erythrocytes at 0.39 ug/ml after 30-39 hrs; how it was run: as §1
[6] = test system: Plasmodium falciparum; test: Antimalarial activity schizonticidal against Plasmodium falciparum 3D7 infected erythrocytes at 0.05 ug/ml after 30-39 hrs; how it was run: as §1
[7] = test system: Plasmodium falciparum; test: Antimalarial schizonticidal activity against Plasmodium falciparum 3D7 infected erythrocytes at 0.78 ug/ml after 30-39 hrs; how it was run: as §1
[8] = test system: Plasmodium falciparum; test: Antimalarial schizonticidal activity against Plasmodium falciparum 3D7 infected erythrocytes at 0.19 ug/ml after 30-39 hrs; how it was run: as §1
[9] = test system: Plasmodium falciparum; test: Antimalarial schizonticidal activity against Plasmodium falciparum 3D7 infected erythrocytes at 0.09 ug/ml after 30-39 hrs; how it was run: as §1
[10] = test system: Plasmodium falciparum; test: Antimalarial schizonticidal activity against Plasmodium falciparum 3D7 infected erythrocytes after 30-39 hrs; how it was run: as §1

| Compound | inhibition at 2.5 µg/mL [1] [%] | inhibition at 1.25 µg/mL [2] [%] | inhibition at 5 µg/mL [3] [%] | inhibition at 10 µg/mL [4] [%] | inhibition at 0.39 µg/mL [5] [%] | inhibition at 0.05 µg/mL [6] [%] | inhibition at 0.78 µg/mL [7] [%] | inhibition at 0.19 µg/mL [8] [%] | inhibition at 0.09 µg/mL [9] [%] | MIC [10] [µg/mL] |
| --- | --- | --- | --- | --- | --- | --- | --- | --- | --- | --- |
| CCOC(=O)C1=C(Nc2ccc(OC)cc2)CC(c2cccc(Cl)c2)N(c2ccc(OC)cc2)C1c1cccc(Cl)c1 (centres undefined) | 50 | 16 | 92 | 100 | – | – | – | – | – | – |
| COC(=O)C1=C(Nc2ccc(Cl)cc2)CC(c2ccc(OC)cc2)N(c2ccc(Cl)cc2)C1c1ccc(OC)cc1 (centres undefined) | 100 | 100 | 100 | 100 | 75 | 16 | 95 | 41 | 33 | – |
| COC(=O)C1=C(Nc2ccc(OC)cc2)CC(c2ccc(Br)cc2)N(c2ccc(OC)cc2)C1c1ccc(Br)cc1 (centres undefined) | 95 | 33 | 100 | 100 | – | – | – | – | – | – |
| COC(=O)C1=C(Nc2ccc(OC)cc2)CC(c2ccc(OC)cc2)N(c2ccc(OC)cc2)C1c1ccc(OC)cc1 (centres undefined) | 90 | 86 | 100 | 100 | – | – | – | – | – | – |
| COC(=O)C1=C(Nc2ccccc2)CC(c2ccc(OCc3ccccc3)cc2)N(c2ccccc2)C1c1ccc(OCc2ccccc2)cc1 (centres undefined) | 2 | 0 | 2 | 23 | – | – | – | – | – | – |
| COC(=O)C1=C(Nc2ccc(OC)cc2)CC(c2cccc(Cl)c2)N(c2ccc(OC)cc2)C1c1cccc(Cl)c1 (centres undefined) | 100 | 33 | 100 | 100 | – | – | – | – | – | – |
| COC(=O)C1=C(Nc2ccccc2)CC(c2ccc(OC)cc2)N(c2ccccc2)C1c1ccc(OC)cc1 (centres undefined) | 100 | 100 | 100 | 100 | 67 | 25 | 94 | 47 | 45 | – |
| COC(=O)C1=C(Nc2ccc(Cl)cc2)CC(c2ccc(Br)cc2)N(c2ccc(Cl)cc2)C1c1ccc(Br)cc1 (centres undefined) | 0 | 0 | 0 | 33 | – | – | – | – | – | – |
| COC(=O)C1=C(Nc2ccccc2)CC(c2ccc(F)cc2)N(c2ccccc2)C1c1ccc(F)cc1 (centres undefined) | 100 | 100 | 100 | 100 | 100 | 16 | 100 | 75 | 33 | – |
| COC(=O)C1=C(Nc2ccccc2)CC(c2ccc(Br)cc2)N(c2ccccc2)C1c1ccc(Br)cc1 (centres undefined) | 85 | 46 | 100 | 100 | – | – | – | – | – | – |
| CCOC(=O)C1=C(Nc2ccc(Cl)cc2)CC(c2ccc(Cl)cc2)N(c2ccc(Cl)cc2)C1c1ccc(Cl)cc1 (centres undefined) | 0 | 0 | 66 | 83 | – | – | – | – | – | – |
| CCOC(=O)C1=C(Nc2ccc(OC)cc2)CC(c2ccccc2)N(c2ccc(OC)cc2)C1c1ccccc1 (centres undefined) | 100 | 100 | 100 | 100 | 33 | 0 | 66 | 0 | 0 | – |
| CCOC(=O)C1=C(Nc2ccccc2)CC(c2ccccc2)N(c2ccccc2)C1c1ccccc1 (centres undefined) | 92 | 25 | 100 | 100 | – | – | – | – | – | – |
| COC(=O)C1=C(Nc2ccccc2)CC(c2ccccc2)N(c2ccccc2)C1c1ccccc1 (centres undefined) | 100 | 100 | 100 | 100 | 90 | 0 | 96 | 33 | 0 | – |
| COC(=O)C1=C(Nc2ccccc2)CC(c2cccc(Cl)c2)N(c2ccccc2)C1c1cccc(Cl)c1 (centres undefined) | 81 | 46 | 81 | 100 | – | – | – | – | – | – |
| CCOC(=O)C1=C(Nc2ccc(Cl)cc2)CC(c2cccs2)N(c2ccc(Cl)cc2)C1c1cccs1 (centres undefined) | 93 | 86 | 100 | 100 | – | – | – | – | – | – |
| COC(=O)C1=C(Nc2ccc(OC)cc2)CC(c2cccs2)N(c2ccc(OC)cc2)C1c1cccs1 (centres undefined) | 100 | 100 | 100 | 100 | 100 | 16 | 100 | 75 | 25 | – |
| COC(=O)C1=C(Nc2ccc(Br)cc2)CC(c2ccc(OC)cc2)N(c2ccc(Br)cc2)C1c1ccc(OC)cc1 (centres undefined) | 91 | 25 | 100 | 100 | – | – | – | – | – | – |
| COC(=O)C1=C(Nc2ccc(OC)cc2)CC(c2ccc(F)cc2)N(c2ccc(OC)cc2)C1c1ccc(F)cc1 (centres undefined) | 100 | 100 | 100 | 100 | 100 | 91 | 100 | 100 | 100 | – |
| COC(=O)C1=C(Nc2ccc(Cl)cc2)CC(c2ccc(F)cc2)N(c2ccc(Cl)cc2)C1c1ccc(F)cc1 (centres undefined) | 100 | 93 | 100 | 100 | – | – | – | – | – | – |
| CCOC(=O)C1=C(Nc2ccccc2)CC(c2cccnc2)N(c2ccccc2)C1c1cccnc1 (centres undefined) | 100 | 100 | 100 | 100 | 100 | 42 | 100 | 97 | 42 | – |
| CCN(CC)CCCC(C)Nc1ccnc2cc(Cl)ccc12 (centres undefined) [CHLOROQUINE] | 97 | 86 | 100 | 100 | 100 | 54 | 100 | 97 | 86 | 0.025 (≈ 0.0782 µM) |
